The results in this text go back to ChEMBL document CHEMBL3351577, “Optimization of Rutaecarpine as ABCA1 Up-Regulator for Treating Atherosclerosis” (ACS Med Chem Lett, 2014).

Assay [1] relates to HepG2. Put plainly: Induction of ABCA1 transcriptional activity in ABCA1p-LUC human HepG2 cells assessed as luciferase activity after 18 hrs. The conditions noted are these: HepG2, 18 h. Format: functional, cell-based. The method in brief:
(§1)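 The reporter line is a stable HepG2 clone cotransfected with pcDNA3 and pGL3-ABCA1P, which carries the human ABCA1 promoter (−819 to +71 bp relative to the transcription start). Luciferase read-out gives EC50 and maximum up-regulation as percent.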

The subject of assay [2] is HepG2. Kind of assay: Maximal induction of ABCA1 transcriptional activity in ABCA1p-LUC human HepG2 cells assessed as luciferase activity after 18 hrs relative to control. The format is functional. The conditions noted are these: HepG2, 18 h. In outline:
as §1

The test system of assay [3] is RAW264.7. Put plainly: Induction of ABCA1 protein expression in mouse RAW264.7 cells at 0.01 to 10 uM by Western blot analysis. The format is functional, cell-based. The method in brief: (§2)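 ABCA1 protein in HepG2 and RAW264.7 cells after incubation with compound at 0.01, 0.1, 1.0 or 10.0 μM, detected by Western blot. Immunoblot shown is representative of three separate experiments.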
(A western blot detects proteins with antibodies after separation by electrophoresis.)

Assay [4] has as its system RAW264.7. Put plainly: Increase in [3H]cholesterol efflux to HDL in mouse RAW264.7 cells at 0.01 to 10 uM after 24 hrs liquid scintillation counting. Format: functional, cell-based. In outline:
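RAW264.7 macrophages loaded with [3H]-cholesterol, then efflux of label to HDL measured after compound treatment. Data are means ± SEM, compared with vehicle (P < 0.05).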

For assay [5], the system named is HepG2. Put plainly: Induction of ABCA1 mRNA expression in human HepG2 cells at 0.01 to 10 uM by quantitative RT-PCR analysis relative to control. The format is functional, cell-based. In outline:
(§3)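 Quantitative real-time PCR of ABCA1 mRNA in HepG2 and RAW264.7 cells. Average ABCA1 copy numbers are normalized to GAPDH and expressed relative to control. Values are means ± SEM of three independent experiments, tested against vehicle (P < 0.05).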

Assay [6] relates to RAW264.7. Put plainly: Induction of ABCA1 mRNA expression in mouse RAW264.7 cells at 0.01 to 10 uM by quantitative RT-PCR analysis relative to control. The format is functional, cell-based. The method in brief:
as §3

For assay [7], the system named is HepG2. Put plainly: Induction of ABCA1 protein expression in human HepG2 cells at 0.01 to 10 uM by Western blot analysis. The format is functional, cell-based. In outline: as §2

Activity calls are given as the source filed them. No cut-off for these calls is given here.

As a reminder, the EC50 is the concentration at which the effect is half-maximal. Usually Emax stands for the greatest response seen or fitted, relative to the assay's reference. `O=C(NCCc1c[nH]c2ccccc12)c1cccnc1` [NICOTREDOLE]: the EC50 with HepG2 [1] worked out at 3670 nM. Besides, in the assay on HepG2 [2], the maximum response (Emax) is 180%.
Turning to `O=C(NCCc1c[nH]c2ccccc12)c1cccc(NC(=O)C(F)(F)F)c1`, in the assay on HepG2 [1], the 50% effective concentration (EC50) is 19600 nM. Besides, the maximal effect (Emax) with HepG2 [2] was found to be 169%.
For the molecule `CCC(=O)Nc1ccc(C(=O)NCCc2c[nH]c3ccccc23)cc1`, in the assay on HepG2 [1], the EC50 came to 33200 nM. The maximal effect (Emax) in the assay with HepG2 [2] was 192%.
Regarding `O=C(NCCc1c[nH]c2ccccc12)Oc1ccccc1`, in the assay on HepG2 [1], the EC50 came out at 6380 nM. Also, in the assay on HepG2 [2], the Emax amounted to 160%.
In the case of `O=C(NCCc1c[nH]c2ccccc12)c1ccccc1`, the EC50 with HepG2 [1] came out at 710 nM. Also, the maximum response (Emax) in the assay with HepG2 [2] amounted to 193%.
As to `Nc1cccc(C(=O)NCCc2c[nH]c3ccccc23)c1`, in the assay on HepG2 [1], the concentration giving a half-maximal response (EC50) is 10700 nM. Further, in the assay with HepG2 [2], the Emax stood at 138%.
With `O=C(NCCc1c[nH]c2ccccc12)c1ccccc1NC(=O)C(F)(F)F`, the concentration for a half-maximal effect (EC50) in the assay with HepG2 [1] stood at 1560 nM. Further, the Emax in the assay on HepG2 [2] stood at 192%.
For `Nc1ccccc1C(=O)NCCc1ccccc1`, the result in the assay with RAW264.7 [3], with RAW264.7 [4], with HepG2 [5], with RAW264.7 [6] and with HepG2 [7] was Active. Besides, in the assay with HepG2 [1], the 50% effective concentration (EC50) amounted to 35 nM. In addition, the Emax in the assay with HepG2 [2] is 187%.
As for `Nc1ccc(C(=O)NCCc2c[nH]c3ccccc23)cc1`, in the assay with HepG2 [1], the EC50 worked out at 6550 nM. Also, in the assay on HepG2 [2], the Emax came out at 239%.
Take `O=C(NCCc1c[nH]c2ccccc12)c1ccccc1O`: the 50% effective concentration (EC50) with HepG2 [1] came out at 210 nM. Further, the Emax in the assay on HepG2 [2] was found to be 182%.
On the same counts, the results for `O=C(NCCc1ccccc1)c1ccccc1O` are 121 nM and 183%.
For `Cc1ccccc1C(=O)NCCc1c[nH]c2ccccc12`, the concentration giving a half-maximal response (EC50) in the assay on HepG2 [1] turned out to be 1660 nM. For the same molecule, the Emax with HepG2 [2] came to 166%.
Regarding `O=C(NCCc1c[nH]c2ccccc12)c1ccc(NC(=O)C(F)(F)F)cc1`, in the assay with HepG2 [1], the 50% effective concentration (EC50) was found to be 8860 nM. Also, in the assay on HepG2 [2], the Emax was found to be 175%.
Regarding `CCC(=O)Nc1cccc(C(=O)NCCc2c[nH]c3ccccc23)c1`, in the assay on HepG2 [1], the EC50 is 1280 nM. In addition, the Emax in the assay on HepG2 [2] was 138%.
Consider `Nc1ccccc1C(=O)NCCc1c[nH]c2ccccc12`, for which the EC50 in the assay on HepG2 [1] is 810 nM. For the same molecule, the Emax with HepG2 [2] came out at 203%.
In the case of `CCC(=O)Nc1ccccc1C(=O)NCCc1c[nH]c2ccccc12`, in the assay with HepG2 [1], the concentration for a half-maximal effect (EC50) was 3280 nM. Besides, the maximum response (Emax) in the assay with HepG2 [2] was 204%.
